# Experimental data published in ChEMBL document CHEMBL4257575, “Discovery of Novel Flavonoid Dimers To Reverse Multidrug Resistance Protein 1 (MRP1, ABCC1) Mediated Drug Resistance in Cancers Using a High Throughput Platform with "Click Chemistry"” (J Med Chem, 2018).
# Active and inactive are the calls of the source. No cut-off for these calls is given here.
# Key:
# [1] = Solubility in NMP/Cremorphol/Tween80/H2O (5:5:4.5:85.5) formulation; type: physicochemical
# [2] = Plasma concentration in Balb/c mouse at 10 mg/kg, iv measured up to 360 mins by LC-MS/MS analysis; type: ADME, organism-based; conditions: in vivo, 6 h, BLD = below limit of detection
# Procedure, shortened: (§1)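 Female Balb/c mice given 10 mg/kg i.v. (25G needle) of the HCl salt, 1.5 mg/mL in NMP:Cremorphol:Tween 80:H₂O (5:5:4.5:85.5). Cardiac-puncture blood under ether at 15–360 min, 3 mice per time point; plasma spun 16,000 g, stored −20°C. Methanol precipitation with [¹³C6]paclitaxel internal standard; LC-MS/MS, BEH C18, water/methanol with 0.1% formic acid gradient. Mean ± SEM.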
# L929 = test: Cytotoxicity against mouse L929 cells assessed as reduction in cell survival after 5 days by MTS assay; type: cell-based; conditions: L929, 120 h
# [3] = target: T1, Multidrug resistance-associated protein 1 (Homo sapiens, UniProt P33527); test: Inhibition of MRP1 in human 2008/MRP1 cells assessed as potentiation of doxorubicin-induced cytotoxicity by measuring cell survival at 1 uM after 5 days by MTS assay relative to control; type: cell-based; conditions: 120 h
# Procedure, shortened: (§2)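 2008/MRP1 cells (retroviral human MRP1 transfectant; RPMI 1640, 10% FBS) at 4,000 per well, with 100 nM doxorubicin plus crude, unpurified click products in DMSO: 2 µM in the primary screen, 1 µM in the secondary. Incubated 5 days at 37 °C. MTS/PMS added for 2 h at 37 °C, absorbance read at 490 nm. % survival is relative to wells without DOX or product. Run in triplicate, at least three experiments.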
# [4] = Cytotoxicity against human 2008/MRP1 cells assessed as cell survival at 2 uM after 5 days by MTS assay relative to control; type: cell-based; conditions: read-out: Survival
# [5] = target: T1, Multidrug resistance-associated protein 1; test: Inhibition of MRP1 in human 2008/MRP1 cells assessed as potentiation of doxorubicin-induced cytotoxicity by measuring cell survival at 2 uM after 5 days by MTS assay relative to control; type: cell-based; conditions: 120 h; procedure, shortened: as §2
# MRP1 = test: in vitro; conditions: mouse, L929 cells (IC50) versus 2008/MRP1 cells (EC50)
# [6] = target: T1, Multidrug resistance-associated protein 1; test: Inhibition of MRP1 in human 2008/MRP1 cells assessed as effect on doxorubicin efflux at 2 uM up to 105 mins by flow cytometric analysis; type: cell-based
# Procedure, shortened: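 Efflux: cells preloaded with 20 µM DOX in supplemented RPMI1640 for 1 h at 37°C, washed, then kept with or without 2 µM modulator. […] Mean ± SEM; paired t test at each time point.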
# Mus musculus = test: Time duration at which plasma concentration stays above in vitro EC50 for MRP1 in Balb/c mouse at 10 mg/kg, iv measured up to 360 mins by LC-MS/MS analysis; type: ADME, organism-based; conditions: in vivo, 6 h; procedure, shortened: as §1
# Homo sapiens [7] = species: Homo sapiens; test: Inhibition of P-gp in human LCC6MDR cells assessed as potentiation of paclitaxel-induced cytotoxicity by measuring fold reduction in paclitaxel IC50 at 1 uM after 5 days by MTS assay relative to paclitaxel alone; type: cell-based
# Homo sapiens [8] = species: Homo sapiens; test: Effect on MRP1 expression in human 2008/MRP1 cells up to 5 uM after 3 days by FITC staining based flow cytometry; type: functional, cell-based
# Homo sapiens [9] = species: Homo sapiens; test: Effect on doxorubicin influx in human 2008/P cells at 2 uM incubated up to 60 mins by flow cytometric analysis; type: functional, cell-based
# Homo sapiens [10] = species: Homo sapiens; test: Effect on doxorubicin influx in human 2008/MRP1 cells at 2 uM incubated up to 60 mins by flow cytometric analysis; type: functional, cell-based
# T1 sequence (P33527 whole entry): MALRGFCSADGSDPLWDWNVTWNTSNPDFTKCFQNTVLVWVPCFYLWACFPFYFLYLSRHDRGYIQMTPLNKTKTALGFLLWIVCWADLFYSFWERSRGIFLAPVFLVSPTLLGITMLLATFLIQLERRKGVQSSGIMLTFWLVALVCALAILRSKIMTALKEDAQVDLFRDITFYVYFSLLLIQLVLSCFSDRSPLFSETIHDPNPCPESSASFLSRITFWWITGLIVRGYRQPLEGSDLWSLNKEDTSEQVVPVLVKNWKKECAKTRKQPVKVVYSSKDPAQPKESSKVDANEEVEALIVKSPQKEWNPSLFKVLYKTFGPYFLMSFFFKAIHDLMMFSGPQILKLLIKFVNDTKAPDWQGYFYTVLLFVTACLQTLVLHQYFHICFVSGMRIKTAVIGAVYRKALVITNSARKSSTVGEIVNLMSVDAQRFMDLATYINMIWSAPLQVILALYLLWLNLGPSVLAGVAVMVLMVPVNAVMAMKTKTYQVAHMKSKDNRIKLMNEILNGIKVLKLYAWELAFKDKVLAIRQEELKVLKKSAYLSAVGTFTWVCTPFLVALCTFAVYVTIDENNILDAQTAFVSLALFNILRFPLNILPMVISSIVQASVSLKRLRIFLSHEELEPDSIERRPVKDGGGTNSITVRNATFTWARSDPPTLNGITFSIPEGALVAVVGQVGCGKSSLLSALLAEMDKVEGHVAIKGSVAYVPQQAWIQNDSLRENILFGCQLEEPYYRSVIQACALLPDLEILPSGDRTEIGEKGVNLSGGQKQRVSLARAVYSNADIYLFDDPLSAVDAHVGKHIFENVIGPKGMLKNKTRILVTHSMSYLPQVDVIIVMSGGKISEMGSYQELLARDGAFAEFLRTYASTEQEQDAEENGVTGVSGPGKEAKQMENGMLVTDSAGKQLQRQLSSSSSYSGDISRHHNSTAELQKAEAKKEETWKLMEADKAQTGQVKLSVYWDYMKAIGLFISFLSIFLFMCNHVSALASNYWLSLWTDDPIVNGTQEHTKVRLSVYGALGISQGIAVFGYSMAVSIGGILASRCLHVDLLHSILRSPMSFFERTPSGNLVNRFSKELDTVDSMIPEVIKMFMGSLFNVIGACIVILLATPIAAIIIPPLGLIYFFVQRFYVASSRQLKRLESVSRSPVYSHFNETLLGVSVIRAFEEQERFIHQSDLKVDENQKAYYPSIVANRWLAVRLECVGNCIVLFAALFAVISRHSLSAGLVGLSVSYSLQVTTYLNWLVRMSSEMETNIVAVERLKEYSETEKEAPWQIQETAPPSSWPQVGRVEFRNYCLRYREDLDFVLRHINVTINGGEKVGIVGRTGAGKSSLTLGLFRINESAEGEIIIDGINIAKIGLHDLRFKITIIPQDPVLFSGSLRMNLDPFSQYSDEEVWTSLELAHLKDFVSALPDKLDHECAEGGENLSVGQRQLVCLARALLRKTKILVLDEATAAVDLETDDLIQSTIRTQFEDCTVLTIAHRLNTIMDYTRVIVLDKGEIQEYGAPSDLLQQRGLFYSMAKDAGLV
smiles,measurement,setting,value
Cc1ccc2oc(-c3ccc(OCCOCCOCCOCCOCCOc4ccc(-c5cc(=O)c6cc(C)ccc6o5)cc4)cc3)cc(=O)c2c1,solubility,[1],Insoluble
same,Cp,[2],Bld
same,IC50,L929,> 100 µM
O=c1cc(-c2ccc(OCCCc3cn(CCOCCOc4ccc5c(=O)cc(-c6ccccc6)oc5c4)nn3)cc2)oc2cc(F)ccc12 [listing 1 of 2 here],IC50,L929,> 100 µM
same,Survival,[3],49%
same,"viability at 120 h, 2 µM",[4],93%
same,Survival,[5],41%
same,selectivity ratio,MRP1,> 1890
same,INH,[6],Active
Cl.O=c1cc(-c2ccc(OCCCc3cn(CCOCCOc4ccc5c(=O)cc(-c6ccccc6)oc5c4)nn3)cc2)oc2cc(F)ccc12,Time,Mus musculus,90 min
O=c1cc(-c2ccc(OCCCc3cn(CCOCCOc4ccc5c(=O)cc(-c6ccccc6)oc5c4)nn3)cc2)oc2cc(F)ccc12 [listing 2 of 2 here],Ratio IC50,Homo sapiens [7],40.7
same,Activity,Homo sapiens [8],inactive
same,Activity,Homo sapiens [9],inactive
same,Activity,Homo sapiens [10],inactive
